Results as given in paper PMC4134960 (Pharmacological research : the official journal of the …, 2014).
Read-outs that look alike come from different tables or passages of the source.

What was measured:
[1] = cited from earlier work; for PSA (polar surface area): ref Moreno-Sanz et al., 2013
FAAH [2] = molecular target: T1, FAAH (Mus musculus, UniProt O08914); conditions: cited from earlier work; for Brain ID50: inhibition of brain FAAH activity after systemic administration in mice, ref Moreno-Sanz et al., 2013
T1 sequence (O08914 1-579): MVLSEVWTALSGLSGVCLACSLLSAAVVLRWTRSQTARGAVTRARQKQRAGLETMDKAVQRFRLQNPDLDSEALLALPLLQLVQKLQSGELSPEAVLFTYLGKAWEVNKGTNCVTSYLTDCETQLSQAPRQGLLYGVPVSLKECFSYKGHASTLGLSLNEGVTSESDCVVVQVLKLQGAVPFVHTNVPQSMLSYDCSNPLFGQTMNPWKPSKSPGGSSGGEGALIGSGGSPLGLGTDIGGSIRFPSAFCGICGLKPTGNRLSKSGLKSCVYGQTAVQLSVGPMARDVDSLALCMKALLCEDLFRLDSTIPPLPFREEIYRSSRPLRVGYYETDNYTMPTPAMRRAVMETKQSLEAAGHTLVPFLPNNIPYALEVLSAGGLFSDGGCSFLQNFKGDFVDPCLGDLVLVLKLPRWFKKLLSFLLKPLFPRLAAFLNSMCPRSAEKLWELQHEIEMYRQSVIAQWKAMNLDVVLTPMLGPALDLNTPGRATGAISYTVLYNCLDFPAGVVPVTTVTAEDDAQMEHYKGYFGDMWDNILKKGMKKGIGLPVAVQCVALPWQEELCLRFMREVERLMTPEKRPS

wild-type MDCKII cells = test: Transepithelial transport in monolayers of wild-type MDCKII cells
murine Abcg2 = molecular target: T2, murine Abcg2 (Mus musculus, UniProt Q7TMS5); test: Transepithelial transport in monolayers of MDCKII cells over-expressing Abcg2; format: in vitro ADME
T2 sequence (Q7TMS5 1-657): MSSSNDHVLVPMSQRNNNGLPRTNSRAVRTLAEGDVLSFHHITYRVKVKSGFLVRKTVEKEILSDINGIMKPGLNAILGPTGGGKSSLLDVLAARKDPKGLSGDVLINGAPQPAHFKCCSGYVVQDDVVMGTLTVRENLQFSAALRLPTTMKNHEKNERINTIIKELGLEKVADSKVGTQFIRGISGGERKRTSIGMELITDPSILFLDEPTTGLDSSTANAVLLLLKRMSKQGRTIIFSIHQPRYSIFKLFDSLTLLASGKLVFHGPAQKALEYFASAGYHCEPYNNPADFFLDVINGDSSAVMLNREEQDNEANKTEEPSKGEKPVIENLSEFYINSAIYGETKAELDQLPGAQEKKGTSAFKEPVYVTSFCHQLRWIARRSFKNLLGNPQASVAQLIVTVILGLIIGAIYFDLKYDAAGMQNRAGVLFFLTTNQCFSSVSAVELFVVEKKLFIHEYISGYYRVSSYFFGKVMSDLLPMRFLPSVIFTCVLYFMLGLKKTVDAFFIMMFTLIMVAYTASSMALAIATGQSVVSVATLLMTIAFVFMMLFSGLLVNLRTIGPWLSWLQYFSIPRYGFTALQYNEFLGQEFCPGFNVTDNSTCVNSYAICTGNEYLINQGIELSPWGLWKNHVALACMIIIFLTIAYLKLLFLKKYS

human ABCB1 = human ABCB1 (Homo sapiens, UniProt P08183); test: Transepithelial transport in monolayers of MDCKII cells over-expressing ABCB1; conditions: for A to B transport (percentage of drug appearing in the opposite compartment) / B to A transport (percentage of drug appearing in the opposite compartment) / Ratio BA/AB (relative transport ratio): MDCKII over-expressing ABCB1, after 4h, 5 μM (compound 8: 1 μM); for Vectorial transport by ABCB1 (in words): MDCKII transduced with human ABCB1
Abcg2 = molecular target: T3, Abcg2 (Mus musculus, UniProt Q7TMS5); test: Transepithelial transport in monolayers of MDCKII cells over-expressing Abcg2; format: in vitro ADME, murine; conditions: mouse, Ratio BA/AB (relative transport ratio), MDCKII over-expressing Abcg2, after 4h, 5 μM (compound 8: 1 μM)
T3 sequence (Q7TMS5 1-657): T2 sequence (Q7TMS5 1-657)

FAAH [3] = molecular target: T1, FAAH; format: in vivo, mice
Outline: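 Dosing was i.p. in saline/PEG400/Tween-80 (18:1:1), with kill at 1 h. Brain S1 fraction (1000 × g; 50 μg protein by BCA) was incubated 30 min at 37°C in 50 mM Tris-HCl pH 7.5 with 0.05% fatty acid-free BSA, 10 μM anandamide and [ethanolamine-3H]anandamide (10,000 cpm). The reaction was stopped with chloroform/methanol (1:1), and aqueous-phase radioactivity counted by scintillation. n = 3–4, mean ± SEM, ANOVA with Dunnett's test vs vehicle.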

[4] = Brain-to-plasma ratio of URB937 in wild-type and transporter knockout mice; format: in vivo; conditions: 5 mg/kg i.p., 1 h
Outline: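 Male 9-week FVB wild-type, Mdr1a/b−/−, Bcrp−/− and Mdr1a/b−/−-Bcrp−/− mice received the test compound i.p. in saline/PEG400/Tween-80 (18:1:1, v/v/v) at 10 mL/kg and were killed 1 h later. Plasma came from cardiac blood spun at 2000 × g for 20 min. Brain was homogenized in 50 mM Tris-HCl pH 7.5/0.32 M sucrose, spun at 1000 × g for 10 min at 4°C, and extracted with methanol/chloroform. Read-out by LC/MS on C18 (m/z 377). n = 3–4, mean ± SEM.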

[5] = Transepithelial transport in monolayers of wild-type MDCKII cells; conditions: dog, MDCK, Ratio BA/AB (relative transport ratio), after 4h, 5 μM (compound 8: 1 μM)
[6] = after 4h, 5 μM (compound 8: 1 μM)
[7] = MDCKII over-expressing Abcg2, after 4h, 5 μM (compound 8: 1 μM)

human ABCB1, sequence (P08183 whole entry): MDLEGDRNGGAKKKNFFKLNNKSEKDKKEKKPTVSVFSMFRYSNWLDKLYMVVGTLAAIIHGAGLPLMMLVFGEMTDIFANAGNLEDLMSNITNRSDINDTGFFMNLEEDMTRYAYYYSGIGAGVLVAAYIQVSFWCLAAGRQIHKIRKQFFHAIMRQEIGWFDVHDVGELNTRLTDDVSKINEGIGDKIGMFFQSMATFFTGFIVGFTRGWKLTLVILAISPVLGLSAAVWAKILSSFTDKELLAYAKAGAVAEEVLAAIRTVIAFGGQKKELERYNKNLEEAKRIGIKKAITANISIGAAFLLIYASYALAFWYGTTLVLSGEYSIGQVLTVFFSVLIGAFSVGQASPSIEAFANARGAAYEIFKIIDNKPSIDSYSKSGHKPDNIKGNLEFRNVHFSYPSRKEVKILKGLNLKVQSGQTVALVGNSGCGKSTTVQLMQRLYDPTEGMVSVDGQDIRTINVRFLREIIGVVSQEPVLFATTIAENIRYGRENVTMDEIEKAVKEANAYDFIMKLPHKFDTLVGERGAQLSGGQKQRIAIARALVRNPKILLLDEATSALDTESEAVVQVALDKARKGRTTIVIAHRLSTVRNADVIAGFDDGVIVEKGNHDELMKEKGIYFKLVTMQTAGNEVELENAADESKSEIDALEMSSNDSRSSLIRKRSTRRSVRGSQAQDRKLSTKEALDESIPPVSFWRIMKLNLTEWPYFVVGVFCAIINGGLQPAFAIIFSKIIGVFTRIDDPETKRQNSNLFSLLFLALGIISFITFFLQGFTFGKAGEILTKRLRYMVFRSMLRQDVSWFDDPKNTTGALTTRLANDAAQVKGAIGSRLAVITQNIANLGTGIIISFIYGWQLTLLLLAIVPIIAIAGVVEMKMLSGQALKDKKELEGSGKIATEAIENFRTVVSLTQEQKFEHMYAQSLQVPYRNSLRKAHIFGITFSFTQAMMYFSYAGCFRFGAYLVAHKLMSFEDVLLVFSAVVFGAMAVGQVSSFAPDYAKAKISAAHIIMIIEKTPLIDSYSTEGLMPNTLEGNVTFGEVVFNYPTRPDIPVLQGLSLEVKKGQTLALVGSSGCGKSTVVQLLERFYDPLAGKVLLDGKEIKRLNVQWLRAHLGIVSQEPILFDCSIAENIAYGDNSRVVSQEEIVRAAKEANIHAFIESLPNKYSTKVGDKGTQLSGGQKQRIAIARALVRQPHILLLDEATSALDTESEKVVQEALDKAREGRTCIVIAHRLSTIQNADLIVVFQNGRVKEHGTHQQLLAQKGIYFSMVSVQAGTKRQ

N.NC(=O)c1cccc(-c2cc(OC(=O)NC3CCCCC3)ccc2OS(=O)(=O)O)c1 [Compound 9]
PSA (polar surface area) [1]: 117 Å^2
Brain ID50 (FAAH [2]): >75 mg/kg
Translocation in apical or basolateral direction (in words) (wild-type MDCKII cells): minimal translocation in either the apical or basolateral direction
A to B transport (percentage of drug appearing in the opposite compartment) (wild-type MDCKII cells; [6]): 7.92 ± 0.41%
B to A transport (percentage of drug appearing in the opposite compartment) (wild-type MDCKII cells; [6]): 7.49 ± 0.39%

CNC(=O)c1cccc(-c2cc(OC(=O)NC3CCCCC3)ccc2O)c1 [Compound 1]
A to B transport (percentage of drug appearing in the opposite compartment) (murine Abcg2; [7]): 6.99 ± 0.99 %
B to A transport (percentage of drug appearing in the opposite compartment) (murine Abcg2; [7]): 69.8 ± 16.9%
PSA (polar surface area) [1]: 73 Å^2
A to B transport (percentage of drug appearing in the opposite compartment) (wild-type MDCKII cells; [6]): 21.7 ± 0.96%
B to A transport (percentage of drug appearing in the opposite compartment) (wild-type MDCKII cells; [6]): 48.1 ± 2.33%
A to B transport (percentage of drug appearing in the opposite compartment) (human ABCB1): 8.55 ± 1.79%
B to A transport (percentage of drug appearing in the opposite compartment) (human ABCB1): 67.4 ± 14.5%

CC(=O)c1cccc(-c2cc(OC(=O)NC3CCCCC3)ccc2O)c1 [Compound 3]
Transport substrate for Abcg2 (in words) (murine Abcg2; MDCKII over-expressing Abcg2): did not behave as a transport substrate for Abcg2
A to B transport (percentage of drug appearing in the opposite compartment) (murine Abcg2; [7]): 24.5 ± 2.39 %
B to A transport (percentage of drug appearing in the opposite compartment) (murine Abcg2; [7]): 30.5 ± 0.75%
Ratio BA/AB (relative transport ratio) (murine Abcg2; [7]): 1.25 ± 0.13
PSA (polar surface area) [1]: 62 Å^2
Brain ID50 (FAAH [2]): <1 mg/kg
A to B transport (percentage of drug appearing in the opposite compartment) (wild-type MDCKII cells; [6]): 39.4 ± 0.54%
B to A transport (percentage of drug appearing in the opposite compartment) (wild-type MDCKII cells; [6]): 46.8 ± 2.73%
A to B transport (percentage of drug appearing in the opposite compartment) (human ABCB1): 39.8 ± 1.88%
B to A transport (percentage of drug appearing in the opposite compartment) (human ABCB1): 57.6 ± 7.90%
Ratio BA/AB (relative transport ratio) (human ABCB1): 1.44 ± 0.13
Vectorial transport by ABCB1 (in words) (human ABCB1): no significant vectorial transport

O=C(NC1CCCCC1)Oc1ccc(O)c(-c2cccc(C(=O)O)c2)c1 [Compound 4]
PSA (polar surface area) [1]: 77 Å^2
Brain ID50 (FAAH [2]): 12 mg/kg
Translocation in apical or basolateral direction (in words) (wild-type MDCKII cells): minimal translocation in either the apical or basolateral direction
A to B transport (percentage of drug appearing in the opposite compartment) (wild-type MDCKII cells; [6]): 4.93 ± 0.88%
B to A transport (percentage of drug appearing in the opposite compartment) (wild-type MDCKII cells; [6]): 5.21 ± 0.42%

COc1ccc(OC(=O)NC2CCCCC2)cc1-c1cccc(C(N)=O)c1 [Compound 7]
A to B transport (percentage of drug appearing in the opposite compartment) (murine Abcg2; [7]): 7.29 ± 1.30 %
B to A transport (percentage of drug appearing in the opposite compartment) (murine Abcg2; [7]): 98.8 ± 16.6%
PSA (polar surface area) [1]: 74 Å^2
A to B transport (percentage of drug appearing in the opposite compartment) (wild-type MDCKII cells; [6]): 29.3 ± 0.44%
B to A transport (percentage of drug appearing in the opposite compartment) (wild-type MDCKII cells; [6]): 37.1 ± 1.48%
A to B transport (percentage of drug appearing in the opposite compartment) (human ABCB1): 21.6 ± 0.55%
B to A transport (percentage of drug appearing in the opposite compartment) (human ABCB1): 45.1 ± 3.61%
Ratio BA/AB (relative transport ratio) (human ABCB1): 2.08 ± 0.11
Vectorial transport by ABCB1 (in words) (human ABCB1): no significant vectorial transport

COc1ccc2c3c([nH]c2c1)[C@H](CC(C)C)N1C(=O)[C@H](CCC(=O)OC(C)(C)C)NC(=O)[C@@H]1C3 [Ko143, reference compound]
Effect of inhibitor on translocation of all compounds (in words) (murine Abcg2; MDCKII over-expressing Abcg2, Ko143 1 μM): blocked

NC(=O)c1cccc(-c2cc(OC(=O)NC3CCCCC3)ccc2O)c1 [URB937, cyclohexylcarbamic acid 3′-carbamoyl-6-hydroxybiphenyl-3-yl ester]
efflux ratio at 4 h (Abcg2): ≥ 10
A to B transport (percentage of drug appearing in the opposite compartment) (murine Abcg2; [7]): 1.68 ± 0.12%
B to A transport (percentage of drug appearing in the opposite compartment) (murine Abcg2; [7]): 25.9 ± 1.44%
Effect on brain FAAH activity (in words) (FAAH [3]; Mdr1a/b−/−-Bcrp−/− mice, 5 mg/kg i.p.): drastically inhibited
inhibition at 5 mg/kg (FAAH [3]; mouse, ip, read-out: Inhibition of brain FAAH): 26%
Effect on brain FAAH activity (in words) (FAAH [3]; wild-type mice, 5 mg/kg i.p.): did not affect FAAH activity
Effect on liver FAAH activity (in words) (FAAH [3]; wild-type mice, 5 mg/kg i.p.): completely blocked FAAH activity
Brain-to-plasma ratio (in words) ([4]; Abcb1-deficient (Mdr1a/b−/−) mice): not significantly different from controls
Brain-to-plasma ratio (in words) ([4]; Mdr1a/b−/−-Bcrp−/− mice): significantly increased
PSA value [1]: ≥ 80 Å
Brain ID50 relative to dose needed to inhibit FAAH in liver (FAAH [2]; brain vs liver): 400 times
Brain FAAH activity median effective dose (ID50) (FAAH [2]; brain): 40 mg/kg
Brain ID50 (FAAH [2]): 40 mg/kg
Liver FAAH activity ID50 (FAAH [2]; peripheral organs such as the liver): 0.1 mg/kg
efflux ratio at 4 h [5]: ≥ 2
A to B transport (percentage of drug appearing in the opposite compartment) (wild-type MDCKII cells; [6]): 17.78 ± 2.12%
B to A transport (percentage of drug appearing in the opposite compartment) (wild-type MDCKII cells; [6]): 44.3 ± 5.35%
A to B transport (percentage of drug appearing in the opposite compartment) (human ABCB1): 5.89 ± 1.33%
B to A transport (percentage of drug appearing in the opposite compartment) (human ABCB1): 50.2 ± 4.02%

Cc1ccc(OC(=O)NC2CCCCC2)cc1-c1cccc(C(N)=O)c1 [Compound 8, cyclohexylcarbamic acid 3′-carbamoyl-6-methylbiphenyl-3-yl ester]
efflux ratio at 4 h (Abcg2): ≥ 10
A to B transport (percentage of drug appearing in the opposite compartment) (murine Abcg2; [7]): 5.59 ± 0.58 %
B to A transport (percentage of drug appearing in the opposite compartment) (murine Abcg2; [7]): 64.8 ± 4.87%
PSA (polar surface area) [1]: 66 Å^2
efflux ratio at 4 h [5]: ~1
A to B transport (percentage of drug appearing in the opposite compartment) (wild-type MDCKII cells; [6]): 26.0 ± 1.52%
B to A transport (percentage of drug appearing in the opposite compartment) (wild-type MDCKII cells; [6]): 27.3 ± 3.8%
Ratio BA/AB (relative transport ratio) (wild-type MDCKII cells; [6]): 1.06 ± 0.15
A to B transport (percentage of drug appearing in the opposite compartment) (human ABCB1): 20.7 ± 1.00%
B to A transport (percentage of drug appearing in the opposite compartment) (human ABCB1): 35.8 ± 0.43%
Vectorial transport by ABCB1 (in words) (human ABCB1): no significant vectorial transport

CN(C)C(=O)c1cccc(-c2cc(OC(=O)NC3CCCCC3)ccc2O)c1 [Compound 2]
A to B transport (percentage of drug appearing in the opposite compartment) (murine Abcg2; [7]): 6.95 ± 0.42 %
B to A transport (percentage of drug appearing in the opposite compartment) (murine Abcg2; [7]): 91.0 ± 12.7%
PSA (polar surface area) [1]: 65 Å^2
Brain ID50 (FAAH [2]): 5 mg/kg
A to B transport (percentage of drug appearing in the opposite compartment) (wild-type MDCKII cells; [6]): 25.6 ± 1.96%
B to A transport (percentage of drug appearing in the opposite compartment) (wild-type MDCKII cells; [6]): 43.1 ± 4.48%
A to B transport (percentage of drug appearing in the opposite compartment) (human ABCB1): 8.86 ± 0.95%
B to A transport (percentage of drug appearing in the opposite compartment) (human ABCB1): 58.6 ± 3.85%
Ratio BA/AB (relative transport ratio) (human ABCB1): 6.65 ± 0.36
